Test results as given in ChEMBL document CHEMBL5329165, “Design, synthesis and biological evaluation of phenanthridine amide and 1,2,3-triazole analogues against Mycobacterium tuberculosis” (RSC Med Chem, 2023).
≈ marks a conversion by molar mass, not a printed value.

Experiments:
[1] = Cytotoxicity against human HepG2 cells assessed as reduction in cell viability by alamar blue assay; type: toxicity, cell-based
Procedure, shortened: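 HepG2 cells grown in Glutamax DMEM with 10% (v/v) FBS and antibiotics, seeded in 96-well plates at 37°C, 5% CO₂. Viability measured by Alamar Blue staining per manufacturer's protocol; CC₅₀ derived.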

[2] = system: Mycobacterium tuberculosis; experiment: Antimycobacterial activity against non-replicating Mycobacterium tuberculosis H37Rv ATCC 27294 incubated for 10 days under anaerobic condition followed by treatment under aerobic condition and measured on day 11 by luminescence based low oxygen recovery assay; type: functional; conditions: H37Rv ATCC 27294, 264 h, time 11 day
Procedure, shortened: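 Low-oxygen recovery assay with H37Rv carrying autoluminescent LuxABCDE plasmid, adapted to low oxygen. Cells in 7H12 broth, sonicated 15 s, inoculum 5 x 10⁵ to 2 x 10⁶ CFU/mL, with twofold compound dilutions. Anaerobic (<0.16% O₂; 10% H₂, 5% CO₂, N₂) at 37°C for 10 days, then 28 h aerobic recovery (5% CO₂ air). Luminescence read day 11; MIC at 90% signal reduction versus untreated controls.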

[3] = system: Mycobacterium tuberculosis; experiment: Antimycobacterial activity against replicating Mycobacterium tuberculosis H37Rv ATCC 27294 incubated for 7 days by microplate alamar blue assay; type: functional; conditions: H37Rv ATCC 27294, 168 h, time 7 day
Procedure, shortened: (§1)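 H37Rv (ATCC 27294) in 7H12 broth (7H9 with casitone, BSA, catalase, palmitic acid). Compounds from DMSO in twofold serial dilution; final inoculum 3 to 5 X10⁵ cells/mL; 7 days at 37°C. Resazurin plus Tween 80 added, 18–24 h more at 37°C. Fluorescence read at 530 nm excitation/590 nm emission. MIC is the lowest concentration giving 90% fluorescence reduction versus untreated bacteria.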

[4] = system: Mycobacterium tuberculosis; experiment: Antibacterial activity against Mycobacterium tuberculosis H37Rv incubated for 7 days by alamar blue reagent based fluorescence plate reader analysis; type: functional; conditions: 168 h, time 7 day; procedure, shortened: as §1
[5] = system: Mycobacterium tuberculosis; experiment: Antimycobacterial activity against Mycobacterium tuberculosis H37Ra by microplate alamar blue assay; type: functional
[6] = system: Mycobacterium tuberculosis; experiment: Antibacterial activity against Mycobacterium tuberculosis H37Rv ATCC 27294 by microplate alamar blue assay; type: functional; procedure, shortened: as §1
[7] = system: Mycobacterium tuberculosis; experiment: Antibacterial activity against Mycobacterium tuberculosis H37Rv; type: functional; procedure, shortened: as §1

| Structure (SMILES) | CC50 [1] | MIC [2] | MIC [3] | other results |
| --- | --- | --- | --- | --- |
| Nc1nc2ccccc2c2ccccc12 | 30.5 µM | 62.1 µM (≈ 12.1 µg/mL) | 61.3 µM (≈ 11.9 µg/mL) |  |
| Cc1ccc2nc(C)c(C(=O)NCCCC3CCCCC3)n2c1 |  |  |  | MIC [4]: 0.1 µM (≈ 0.0313 µg/mL) |
| O=C(Nc1nc2ccccc2c2ccccc12)c1cnccn1 | 53 µM | > 333 µM | > 333 µM |  |
| Cc1nc2c3ccccc3c3ccccc3n2c1C(=O)NCc1cn(-c2ccc([N+](=O)[O-])cc2Br)nn1 |  | 180 µM (≈ 100 µg/mL) | 180 µM (≈ 100 µg/mL) |  |
| O=C(Cc1ccc(Br)cc1)Nc1nc2ccccc2c2ccccc12 | > 50 µM | > 256 µM | > 256 µM |  |
| O=C(/C=C/c1ccccc1)Nc1nc2ccccc2c2ccccc12 |  | > 308 µM | > 308 µM |  |
| Cc1nc2c3ccccc3c3ccccc3n2c1C(=O)NCc1cn(-c2cccc([N+](=O)[O-])c2)nn1 | 71.9 µM | 87.4 µM (≈ 41.7 µg/mL) | 84.3 µM (≈ 40.2 µg/mL) |  |
| C#CCNC(=O)c1c(C)nc2c3ccccc3c3ccccc3n12 |  | > 319 µM | > 319 µM |  |
| O=C(Cc1ccccc1)Nc1nc2ccccc2c2ccccc12 | > 50 µM | 267 µM (≈ 83.5 µg/mL) | 294 µM (≈ 91.8 µg/mL) |  |
| Nc1cccc(C(=O)Nc2nc3ccccc3c3ccccc23)c1 | 56.9 µM | 151 µM (≈ 47.2 µg/mL) | 150 µM (≈ 46.9 µg/mL) |  |
| O=C(Nc1nc2ccccc2c2ccccc12)c1ccccc1I |  | > 236 µM | > 236 µM |  |
| Nc1ccc(C(=O)Nc2nc3ccccc3c3ccccc23)cc1 | 32.1 µM | 85.8 µM (≈ 26.9 µg/mL) | 78.3 µM (≈ 24.5 µg/mL) |  |
| CCCCCC(=O)Nc1nc2ccccc2c2ccccc12 | 79.5 µM | 79.8 µM (≈ 23.3 µg/mL) | > 342 µM |  |
| COc1ccc(-n2cc(CNC(=O)c3c(C)nc4c5ccccc5c5ccccc5n34)nn2)c([N+](=O)[O-])c1 |  | 106 µM (≈ 53.6 µg/mL) | 94 µM (≈ 47.7 µg/mL) |  |
| O=C(Nc1ccc(Cl)cn1)c1cccc(C(F)(F)F)c1 |  |  |  | MIC [5]: 109 µM (≈ 32.7 µg/mL) |
| Cc1nc2c3ccccc3c3ccccc3n2c1C(=O)NCc1cn(-c2cccc(C(F)(F)F)c2)nn1 | 82.3 µM | 89.5 µM (≈ 44.8 µg/mL) | 184 µM (≈ 92 µg/mL) |  |
| O=C(Cc1c[nH]c2ccccc12)Nc1nc2ccccc2c2ccccc12 | 32.1 µM | 69 µM (≈ 24.2 µg/mL) | 125 µM (≈ 44.1 µg/mL) |  |

| Structure (SMILES) | CC50 [1] | MIC [2] | MIC [3] | other results |
| --- | --- | --- | --- | --- |
| CCc1ccc(-n2cc(CNC(=O)c3c(C)nc4c5ccccc5c5ccccc5n34)nn2)cc1 |  | > 217 µM | > 217 µM |  |
| CCc1nc2ccc(C)cn2c1C(=O)NCCOc1ccc(N2CCC(=NOC)CC2)cc1 |  |  |  | MIC [6]: < 0.035 µM |
| Cc1nc2c3ccccc3c3ccccc3n2c1C(=O)NCc1cn(-c2ccc(Cl)c(Cl)c2[N+](=O)[O-])nn1 |  | > 183 µM | > 183 µM |  |
| Cc1nc2c3ccccc3c3ccccc3n2c1C(=O)NCc1cn(-c2ccc(C(F)(F)F)cc2)nn1 | 84.4 µM | 93 µM (≈ 46.5 µg/mL) | > 200 µM |  |
| CCCCCCCC(=O)Nc1nc2ccccc2c2ccccc12 | > 50 µM | 300 µM (≈ 96.2 µg/mL) | > 312 µM |  |
| Cc1cc(C)cc(-n2cc(CNC(=O)c3c(C)nc4c5ccccc5c5ccccc5n34)nn2)c1 | 90.7 µM | 208 µM (≈ 95.9 µg/mL) | > 217 µM |  |
| O=C(Nc1nc2ccccc2c2ccccc12)c1cccc(Cl)c1 |  | > 300 µM | > 300 µM |  |
| N#Cc1ccc(Cn2cc(CNC(=O)c3cn4ccccc4n3)nn2)cc1 |  |  |  | MIC [7]: 1560 µM (≈ 558 µg/mL) |
| O=C(CCCc1c[nH]c2ccccc12)Nc1nc2ccccc2c2ccccc12 | 30 µM | 218 µM (≈ 82.8 µg/mL) | 70.6 µM (≈ 26.8 µg/mL) |  |
| Cc1nc2c3ccccc3c3ccccc3n2c1C(=O)NCc1cn(-c2ccccc2Cl)nn1 |  | > 214 µM | > 214 µM |  |
| C#CCCC(=O)Nc1nc2ccccc2c2ccccc12 | 22.6 µM | > 365 µM | > 365 µM |  |
| O=C(NCc1ccc(N2CCC(Cl)CC2)cc1)c1cc([N+](=O)[O-])cc([N+](=O)[O-])c1 |  |  |  | MIC [6]: 0.038 µM (≈ 0.0159 µg/mL) |
| Cc1ccc(-n2cc(CNC(=O)c3c(C)nc4c5ccccc5c5ccccc5n34)nn2)cc1C |  | 78.8 µM (≈ 36.3 µg/mL) | 41.5 µM (≈ 19.1 µg/mL) |  |
| COc1nc2ccc(Br)cc2cc1[C@@H](c1ccccc1)[C@@](O)(CCN(C)C)c1cccc2ccccc12 [BEDAQUILINE] |  | 0.216 µM (≈ 0.12 µg/mL) | 0.054 µM (≈ 0.03 µg/mL) |  |
| NNC(=O)c1ccncc1 [ISONIAZID] |  | 560 µM (≈ 76.8 µg/mL) | 2.62 µM (≈ 0.36 µg/mL) |  |
| CO[C@H]1/C=C/O[C@@]2(C)Oc3c(C)c(O)c4c(O)c(c(/C=N/N5CCN(C)CC5)c(O)c4c3C2=O)NC(=O)/C(C)=C\C=C\[C@H](C)[C@H](O)[C@@H](C)[C@@H](O)[C@@H](C)[C@H](OC(C)=O)[C@@H]1C [RIFAMPIN] |  | 0.145 µM (≈ 0.119 µg/mL) | 0.073 µM (≈ 0.0601 µg/mL) |  |
